According to ChEMBL document CHEMBL1130118, “A novel radioiodination reagent for protein radiopharmaceuticals with L-lysine as a plasma-stable metabolizable linkage to liberate m-iodohippuric acid after lysosomal proteolysis” (J Med Chem, 1997):
“And” between values parts separate entries of the source, which are not always exact repeats. Equal values may be shown once.

What was measured:
Type in all cases: ADME, organism-based
Mus musculus [1] = experiment: The biodistribution time for [131 I ]L-HML-NGA radioactivity after concomitant administration of [131 I ]L-HML-NGA and [125 I ]MPH-NGA in mice. It is expressed as percent injected dose per liver. Ent after 1 hour; conditions: in vivo
How it was run: (§1)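 Six-week-old male ddY mice were given one i.v. co-injection of a 131I/125I-labelled NGA pair, each diluted to 90 µg/mL protein in 0.1 M PBS pH 6.0 and mixed 1:1, giving 9 µg of each radioiodinated NGA per mouse. Groups of five were killed at 5, 15, 30 min, 1 h and 3 h. Organs were weighed and counted in a well counter. Values are % ID per organ, blood as % ID/g, mean (SD).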

[2] = Cumulative radioactivity exerted by [131 I ]L-HML-NGA in the feces at 24 hour postinjection of [131 I ]L-HML-NGA and [125 I ]MPH-NGA.; conditions: in vivo
How it was run: (§2)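 Mice received one i.v. co-injection of the dual-isotope NGA mixture, 9 µg of each radioiodinated protein, and were housed in metabolic cages for 24 h. Cumulative urine and feces were collected and counted. Values are % injected dose, mean (SD) of five animals, with a Student's paired t-test between the two co-administered conjugates.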

Mus musculus [3] = experiment: The biodistribution time for [131 I ]L-HML-NGA radioactivity after concomitant administration of [131 I ]L-HML-NGA and [125 I ]L-HML-IT-NGA in mice. It is expressed as percent injected dose per liver; conditions: in vivo; how it was run: as §1
[4] = Cumulative radioactivity exerted by [131 I ]L-HML-NGA in the urine at 24 hour postinjection of [131 I ]L-HML-NGA and [125 I ]HML-IT-NGA.; conditions: in vivo; how it was run: as §2
Mus musculus [5] = experiment: The biodistribution time for [131 I ]L-HML-NGA radioactivity after concomitant administration of [[131 I ]L-HML-NGA and [125 I ]MIH-NGA in mice. It is expressed as percent injected dose per kidney.; conditions: in vivo; how it was run: as §1
Mus musculus [6] = experiment: The biodistribution time for [131 I ]L-HML-NGA radioactivity after concomitant administration of [131 I ]L-HML-NGA and [125 I ]MIH-NGA in mice. It is expressed as percent injected dose per stomach.; conditions: in vivo; how it was run: as §1
Mus musculus [7] = experiment: Biodistribution time for compound radioactivity after concomitant administration of compound and [125 I ]MIH-NGA in mice. It is expressed as % injected dose per liver. Values are mean(SD) of 5 animals for each experiment after 5 minutes; conditions: in vivo; how it was run: as §1
Mus musculus [8] = experiment: The biodistribution time for [131 I ]L-HML-NGA radioactivity after concomitant administration of [[131 I ]L-HML-NGA and [125 I ]MPH-NGA in mice. It is expressed as percent injected dose per kidney.; conditions: in vivo; how it was run: as §1
Mus musculus [9] = experiment: The biodistribution time for [131 I ]L-HML-NGA radioactivity after concomitant administration of [131 I ]L-HML-NGA and [125 I ]L-HML-IT-NGA in mice. It is expressed as percent injected dose per stomach.; conditions: in vivo; how it was run: as §1
Mus musculus [10] = experiment: The biodistribution time for [131 I ]L-HML-NGA radioactivity after concomitant administration of [131 I ]L-HML-NGA and [125 I ]L-HML-IT-NGA in mice. It is expressed as percent injected dose per neck.; conditions: in vivo; how it was run: as §1
Homo sapiens = species: Homo sapiens; experiment: The percent protein-bound radioactivity in NGAfractions following incubation of radioiodinated [131 I ]L-HML-NGA in human serum after 1 hour
How it was run: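 Conjugates were diluted to 0.5 mg/mL in 0.1 M PBS pH 6.0, and 20 µL was added to 230 µL of freshly prepared human serum. Samples were incubated at 37 °C and taken at 1, 3, 6 or 24 h. Protein-bound fraction (Rf 0) was separated from small metabolites (Rf 0.6-0.9) by paper chromatography in methanol-water 4:1. Protein-bound radioactivity was divided by the initial radiochemical purity. Values are mean (SD).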

Mus musculus [11] = experiment: The biodistribution time for [131 I ]L-HML-NGA radioactivity after concomitant administration of [131 I ]L-HML-NGA and [125 I ]MIH-NGA in mice. It is expressed as percent injected dose per gram of blood tissue.; conditions: in vivo; how it was run: as §1
Mus musculus [12] = experiment: The biodistribution time for [131 I ]L-HML-NGA radioactivity after concomitant administration of [131 I ]L-HML-NGA and [125 I ]L-HML-IT-NGA in mice. It is expressed as percent injected dose per gram of blood tissue. Values are mean(SD) of five anim; conditions: in vivo; how it was run: as §1
[13] = Cumulative radioactivity exerted by [131 I ]L-HML-NGA in the feces at 24 hour postinjection of [131 I ]L-HML-NGA and [125 I ]HML-IT-NGA.; conditions: in vivo; how it was run: as §2
Mus musculus [14] = experiment: The biodistribution time for [131 I ]L-HML-NGA radioactivity after concomitant administration of [131 I ]L-HML-NGA and [125 I ]D-HML-NGA in mice. It is expressed as percent injected dose per neck.; conditions: in vivo; how it was run: as §1
Mus musculus [15] = experiment: The biodistribution time for [131 I ]L-HML-NGA radioactivity after concomitant administration of [131 I ]L-HML-NGA and [125 I ]MPH-NGA in mice. It is expressed as percent injected dose per gram of blood tissue.; conditions: in vivo; how it was run: as §1
Mus musculus [16] = experiment: The biodistribution time for [131 I ]L-HML-NGA radioactivity after concomitant administration of [131 I ]L-HML-NGA and [125 I ]L-HML-IT-NGA in mice. It is expressed as percent injected dose per intestine.; conditions: in vivo; how it was run: as §1
[17] = Cumulative radioactivity exerted by [131 I ]L-HML-NGA in the urine at 24 hour postinjection of [131 I ]L-HML-NGA and [125 I ]D-HML-NGA.; conditions: in vivo; how it was run: as §2
Mus musculus [18] = experiment: The biodistribution time for [131 I ]L-HML-NGA radioactivity after concomitant administration of [131 I ]L-HML-NGA and [125 I ]MPH-NGA in mice. It is expressed as percent injected dose per intestine.; conditions: in vivo; how it was run: as §1
Mus musculus [19] = experiment: The biodistribution time for [131 I ]L-HML-NGA radioactivity after concomitant administration of [131 I ]L-HML-NGA and [125 I ]D-HML-NGA in mice. It is expressed as percent injected dose per gram of blood tissue.; conditions: in vivo; how it was run: as §1
Mus musculus [20] = experiment: The biodistribution time for [131 I ]L-HML-NGA radioactivity after concomitant administration of [131 I ]L-HML-NGA and [125 I ]MPH-NGA in mice. It is expressed as percent injected dose per neck.; conditions: in vivo; how it was run: as §1
Mus musculus [21] = experiment: The biodistribution time for [131 I ]L-HML-NGA radioactivity after concomitant administration of [131 I ]L-HML-NGA and [125 I ]D-HML-NGA in mice. It is expressed as percent injected dose per intestine.; conditions: in vivo; how it was run: as §1
Mus musculus [22] = experiment: The biodistribution time for [131 I ]L-HML-NGA radioactivity after concomitant administration of [131 I ]L-HML-NGA and [125 I ]MIH-NGA in mice. It is expressed as percent injected dose per neck.; conditions: in vivo; how it was run: as §1

SMILES: N[C@@H](CS)C(=O)SC1CC(=O)N(CCCC[C@H](NC(=O)CNC(=O)c2cccc([131I])c2)C(=O)O)C1=O (stereo partly drawn)
- Radioactivity (Mus musculus [1]): 4.29%
- Radioactivity [2]: 3.28%
- Radioactivity (Mus musculus [3]): 54.25%
- Radioactivity [4]: 80.07%
- Radioactivity (Mus musculus [5]): 0.84% and 4.16% and 2.19% and 0.51% and 0.16%
- Radioactivity (Mus musculus [6]): 0.39% and 0.47% and 0.46% and 0.45% and 0.51%
- Radioactivity (Mus musculus [7]): 94.15%
- Radioactivity (Mus musculus [8]): 0.76% and 5.3% and 2.3% and 0.31% and 0.13%
- Radioactivity (Mus musculus [9]): 0.17% and 0.46% and 0.3% and 0.35%
- Radioactivity (Mus musculus [10]): 0.07% and 0.25% and 0.21% and 0.03%
- Radioactivity (Homo sapiens): 99.78%
- Radioactivity (Mus musculus [11]): 1.22% and 2.93% and 1.48% and 0.58% and 0.43%
- Radioactivity (Mus musculus [12]): 3.19%
- Radioactivity [13]: 2.83%
- Radioactivity (Mus musculus [14]): 0.13% and 0.28% and 0.17% and 0.12% and 0.05%
- Radioactivity (Mus musculus [15]): 1.22% and 3.14% and 1.28% and 0.54% and 0.31%
- Radioactivity (Mus musculus [16]): 0.35% and 2.3% and 4.98% and 5.54% and 5.14%
- Radioactivity [17]: 80.78%
- Radioactivity (Mus musculus [18]): 0.66% and 4.66% and 4.59% and 5.75% and 5.43%
- Radioactivity (Mus musculus [19]): 1.9% and 3.14% and 1.63% and 0.82% and 0.5%
- Radioactivity (Mus musculus [20]): 0.05% and 0.23% and 0.09% and 0.03%
- Radioactivity (Mus musculus [21]): 1.77% and 4.88% and 7.76% and 9.83% and 8.6%
- Radioactivity (Mus musculus [22]): 0.07% and 0.25% and 0.12% and 0.05% and 0.03%
